Reference: the M2OR odorant receptor database

Tests used:
Settings in all cases: stereoisomer not certain
[1] = target: T1, OR52I1 (Homo sapiens) (UniProt Q8NGK6)
T1 sequence (whole entry): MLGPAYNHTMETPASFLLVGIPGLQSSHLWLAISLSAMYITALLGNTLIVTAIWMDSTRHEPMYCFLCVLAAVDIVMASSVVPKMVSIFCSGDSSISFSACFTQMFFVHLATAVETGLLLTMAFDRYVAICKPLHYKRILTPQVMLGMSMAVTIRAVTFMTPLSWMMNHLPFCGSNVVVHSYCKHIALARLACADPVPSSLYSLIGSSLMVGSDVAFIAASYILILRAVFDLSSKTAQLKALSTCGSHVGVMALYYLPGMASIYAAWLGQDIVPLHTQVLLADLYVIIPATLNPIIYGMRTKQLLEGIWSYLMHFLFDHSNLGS
How it was run: (§1)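 Transient luciferase assays in mammalian cell lines were common, though methods varied by source. The values come from published papers and their supplementary material, with extra details from the original authors when needed. Responsive refers to a measured signal the original authors judged statistically different from baseline, and non-responsive (inactive) to the remainder.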

[2] = target: T2, OR52I2 (Homo sapiens) (UniProt Q8NH67)
T2 sequence (whole entry): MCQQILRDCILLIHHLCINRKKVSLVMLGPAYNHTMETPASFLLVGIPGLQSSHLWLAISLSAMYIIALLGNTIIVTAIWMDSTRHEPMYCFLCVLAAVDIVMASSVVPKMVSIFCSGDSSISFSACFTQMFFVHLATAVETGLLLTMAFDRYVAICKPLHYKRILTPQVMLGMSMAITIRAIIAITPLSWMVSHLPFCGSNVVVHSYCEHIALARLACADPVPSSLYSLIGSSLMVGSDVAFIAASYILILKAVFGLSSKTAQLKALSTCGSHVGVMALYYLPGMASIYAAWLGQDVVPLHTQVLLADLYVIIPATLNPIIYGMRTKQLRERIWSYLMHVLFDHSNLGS
How it was run: as §1

[3] = target: OR52J3 (Homo sapiens) (UniProt Q8NH60)
OR52J3 (Homo sapiens), sequence (Q8NH60 whole entry): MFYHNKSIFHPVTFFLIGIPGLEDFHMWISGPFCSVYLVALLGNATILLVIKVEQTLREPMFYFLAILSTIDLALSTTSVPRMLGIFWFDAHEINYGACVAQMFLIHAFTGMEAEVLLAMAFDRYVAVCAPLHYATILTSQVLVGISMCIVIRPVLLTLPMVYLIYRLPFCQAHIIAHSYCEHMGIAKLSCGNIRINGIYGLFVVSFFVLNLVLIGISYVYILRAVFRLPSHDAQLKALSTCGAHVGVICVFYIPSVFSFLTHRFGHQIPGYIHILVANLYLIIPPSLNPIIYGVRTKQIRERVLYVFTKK
How it was run: as §1

[4] = target: T3, OR52K1 (Homo sapiens) (UniProt Q8NGK4)
T3 sequence (whole entry): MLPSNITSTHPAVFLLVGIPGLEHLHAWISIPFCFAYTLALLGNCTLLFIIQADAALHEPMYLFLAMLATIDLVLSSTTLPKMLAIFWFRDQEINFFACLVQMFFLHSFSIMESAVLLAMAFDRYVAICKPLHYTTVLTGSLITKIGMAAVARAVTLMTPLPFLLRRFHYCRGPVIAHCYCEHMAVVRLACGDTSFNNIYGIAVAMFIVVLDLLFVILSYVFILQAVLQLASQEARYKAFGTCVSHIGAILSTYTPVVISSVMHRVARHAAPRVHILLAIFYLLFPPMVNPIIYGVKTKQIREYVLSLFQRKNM
How it was run: as §1

[5] = target: T4, OR52K2 (Homo sapiens) (UniProt Q8NGK3)
T4 sequence (whole entry): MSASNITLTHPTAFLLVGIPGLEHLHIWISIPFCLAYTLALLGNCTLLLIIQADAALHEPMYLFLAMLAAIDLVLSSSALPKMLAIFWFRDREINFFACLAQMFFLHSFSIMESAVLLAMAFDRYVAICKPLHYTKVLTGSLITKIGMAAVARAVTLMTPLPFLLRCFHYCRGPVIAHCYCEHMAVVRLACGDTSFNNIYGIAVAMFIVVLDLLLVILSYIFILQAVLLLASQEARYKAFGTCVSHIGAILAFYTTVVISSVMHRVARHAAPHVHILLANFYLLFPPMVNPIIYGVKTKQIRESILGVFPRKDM
How it was run: as §1

[6] = target: T5, OR52L1 (Homo sapiens) (UniProt Q8NGH7)
T5 sequence (whole entry): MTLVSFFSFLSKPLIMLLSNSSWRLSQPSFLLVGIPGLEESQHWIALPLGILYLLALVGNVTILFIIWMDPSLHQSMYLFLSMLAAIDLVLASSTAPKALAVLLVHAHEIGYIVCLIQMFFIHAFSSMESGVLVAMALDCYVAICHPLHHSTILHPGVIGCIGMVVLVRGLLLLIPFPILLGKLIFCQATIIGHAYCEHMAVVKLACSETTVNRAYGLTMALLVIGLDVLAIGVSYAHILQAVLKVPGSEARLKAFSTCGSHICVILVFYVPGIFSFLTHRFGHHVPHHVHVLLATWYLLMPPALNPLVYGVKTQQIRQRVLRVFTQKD
How it was run: as §1

[7] = target: T6, OR52M1 (Homo sapiens) (UniProt Q8NGK5)
T6 sequence (whole entry): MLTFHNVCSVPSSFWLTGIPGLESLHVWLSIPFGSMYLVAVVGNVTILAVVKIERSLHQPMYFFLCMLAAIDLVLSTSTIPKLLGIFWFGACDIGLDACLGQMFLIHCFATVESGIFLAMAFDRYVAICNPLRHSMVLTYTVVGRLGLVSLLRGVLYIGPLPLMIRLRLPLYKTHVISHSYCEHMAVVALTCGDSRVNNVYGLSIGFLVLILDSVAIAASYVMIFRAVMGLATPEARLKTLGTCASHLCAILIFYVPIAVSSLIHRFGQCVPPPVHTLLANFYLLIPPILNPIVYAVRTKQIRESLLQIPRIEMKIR
How it was run: as §1

[8] = target: T7, OR52N1 (Homo sapiens) (UniProt Q8NH53)
T7 sequence (whole entry): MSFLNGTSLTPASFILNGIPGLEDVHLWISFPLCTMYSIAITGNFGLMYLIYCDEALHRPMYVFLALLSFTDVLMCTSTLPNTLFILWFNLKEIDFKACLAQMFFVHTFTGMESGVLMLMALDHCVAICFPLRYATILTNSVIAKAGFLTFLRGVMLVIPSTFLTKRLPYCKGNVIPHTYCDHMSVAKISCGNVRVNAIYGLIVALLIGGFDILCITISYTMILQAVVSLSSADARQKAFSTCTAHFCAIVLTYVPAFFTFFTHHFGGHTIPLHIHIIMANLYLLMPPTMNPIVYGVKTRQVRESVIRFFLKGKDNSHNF
How it was run: as §1

[9] = target: T8, OR52N2 (Homo sapiens) (UniProt Q8NGI0)
T8 sequence (whole entry): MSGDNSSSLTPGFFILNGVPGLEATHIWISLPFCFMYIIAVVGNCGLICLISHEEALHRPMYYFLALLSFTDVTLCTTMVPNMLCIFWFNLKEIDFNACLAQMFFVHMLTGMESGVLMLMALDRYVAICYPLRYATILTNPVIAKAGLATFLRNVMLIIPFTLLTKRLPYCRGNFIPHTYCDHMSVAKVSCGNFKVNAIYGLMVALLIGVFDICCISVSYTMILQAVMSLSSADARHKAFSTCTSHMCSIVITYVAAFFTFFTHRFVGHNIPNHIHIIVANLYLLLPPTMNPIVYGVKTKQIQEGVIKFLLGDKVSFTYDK
How it was run: as §1

[10] = target: T9, OR52N4 (Homo sapiens) (UniProt Q8NGI2)
T9 sequence (whole entry): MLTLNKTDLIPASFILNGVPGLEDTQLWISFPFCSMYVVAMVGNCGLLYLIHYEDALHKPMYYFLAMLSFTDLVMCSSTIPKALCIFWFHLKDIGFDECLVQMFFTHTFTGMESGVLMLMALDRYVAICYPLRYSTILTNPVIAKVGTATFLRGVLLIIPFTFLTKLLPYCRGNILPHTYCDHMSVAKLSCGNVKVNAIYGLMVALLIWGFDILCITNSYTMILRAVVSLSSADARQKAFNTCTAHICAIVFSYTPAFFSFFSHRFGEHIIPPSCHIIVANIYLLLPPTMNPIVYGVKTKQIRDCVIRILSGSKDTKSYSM
How it was run: as §1

[11] = target: T10, OR52N5 (Homo sapiens) (UniProt Q8NH56)
T10 sequence (whole entry): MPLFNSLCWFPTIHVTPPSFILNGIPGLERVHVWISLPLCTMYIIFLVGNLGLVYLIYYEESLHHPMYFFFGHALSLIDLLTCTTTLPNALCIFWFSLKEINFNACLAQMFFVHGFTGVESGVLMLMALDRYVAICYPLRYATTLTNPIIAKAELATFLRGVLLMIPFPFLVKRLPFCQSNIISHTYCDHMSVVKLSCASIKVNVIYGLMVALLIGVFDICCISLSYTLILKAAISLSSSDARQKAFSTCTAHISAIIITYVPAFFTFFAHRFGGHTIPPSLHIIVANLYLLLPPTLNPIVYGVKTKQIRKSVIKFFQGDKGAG
How it was run: as §1

[12] = target: T11, OR52R1 (Homo sapiens) (UniProt Q8NGF1)
T11 sequence (whole entry): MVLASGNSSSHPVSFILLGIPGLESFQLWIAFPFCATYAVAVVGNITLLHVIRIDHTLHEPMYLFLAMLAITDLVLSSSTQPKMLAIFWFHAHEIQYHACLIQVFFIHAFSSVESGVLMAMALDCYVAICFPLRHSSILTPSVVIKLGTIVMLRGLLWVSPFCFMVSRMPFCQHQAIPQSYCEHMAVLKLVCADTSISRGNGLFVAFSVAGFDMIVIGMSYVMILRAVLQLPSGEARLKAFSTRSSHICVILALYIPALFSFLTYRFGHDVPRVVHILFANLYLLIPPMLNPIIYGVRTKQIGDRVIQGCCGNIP
How it was run: as §1

[13] = target: T12, OR52W1 (Homo sapiens) (UniProt Q6IF63)
T12 sequence (whole entry): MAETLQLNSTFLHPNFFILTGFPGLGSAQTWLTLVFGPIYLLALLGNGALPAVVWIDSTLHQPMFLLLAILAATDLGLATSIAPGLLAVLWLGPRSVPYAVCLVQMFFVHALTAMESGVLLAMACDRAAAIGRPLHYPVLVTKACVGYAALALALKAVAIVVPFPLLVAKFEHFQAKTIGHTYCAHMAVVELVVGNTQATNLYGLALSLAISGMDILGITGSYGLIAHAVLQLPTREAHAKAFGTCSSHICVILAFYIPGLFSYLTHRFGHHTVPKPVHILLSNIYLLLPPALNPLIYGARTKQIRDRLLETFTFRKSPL
How it was run: as §1

[14] = target: OR52Z1P (Homo sapiens) (UniProt P0C646)
OR52Z1P (Homo sapiens), sequence (P0C646 whole entry): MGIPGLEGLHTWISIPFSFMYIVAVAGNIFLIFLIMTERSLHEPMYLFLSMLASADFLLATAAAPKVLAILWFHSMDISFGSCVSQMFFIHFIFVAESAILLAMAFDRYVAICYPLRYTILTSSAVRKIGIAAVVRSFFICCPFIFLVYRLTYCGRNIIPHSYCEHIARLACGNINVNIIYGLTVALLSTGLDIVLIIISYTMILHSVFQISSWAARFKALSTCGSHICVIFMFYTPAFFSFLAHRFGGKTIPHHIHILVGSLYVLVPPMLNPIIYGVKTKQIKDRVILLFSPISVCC
How it was run: as §1

[15] = target: T13, OR56A1 (Homo sapiens) (UniProt Q8NGH5)
T13 sequence (whole entry): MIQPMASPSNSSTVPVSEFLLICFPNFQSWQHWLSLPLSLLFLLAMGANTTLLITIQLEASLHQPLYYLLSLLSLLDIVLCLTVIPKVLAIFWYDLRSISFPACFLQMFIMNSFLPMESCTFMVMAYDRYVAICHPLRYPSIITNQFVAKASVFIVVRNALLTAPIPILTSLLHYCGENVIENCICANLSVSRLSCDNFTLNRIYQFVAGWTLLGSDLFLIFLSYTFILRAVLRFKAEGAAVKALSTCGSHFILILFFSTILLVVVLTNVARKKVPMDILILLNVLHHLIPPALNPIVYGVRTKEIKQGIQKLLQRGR
How it was run: as §1

[16] = target: T14, OR56A3 (Homo sapiens) (UniProt Q8NH54)
T14 sequence (whole entry): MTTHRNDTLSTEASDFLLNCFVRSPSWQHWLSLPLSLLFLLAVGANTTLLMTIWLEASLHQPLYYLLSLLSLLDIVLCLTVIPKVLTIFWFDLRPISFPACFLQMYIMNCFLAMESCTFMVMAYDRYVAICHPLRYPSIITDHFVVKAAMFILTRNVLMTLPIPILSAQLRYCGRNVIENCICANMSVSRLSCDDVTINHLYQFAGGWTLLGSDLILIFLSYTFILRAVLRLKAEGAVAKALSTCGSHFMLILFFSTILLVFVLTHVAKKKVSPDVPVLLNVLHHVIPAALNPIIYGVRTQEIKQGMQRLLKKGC
How it was run: as §1

[17] = target: T15, OR56A4 (Homo sapiens) (UniProt Q8NGH8)
T15 sequence (whole entry): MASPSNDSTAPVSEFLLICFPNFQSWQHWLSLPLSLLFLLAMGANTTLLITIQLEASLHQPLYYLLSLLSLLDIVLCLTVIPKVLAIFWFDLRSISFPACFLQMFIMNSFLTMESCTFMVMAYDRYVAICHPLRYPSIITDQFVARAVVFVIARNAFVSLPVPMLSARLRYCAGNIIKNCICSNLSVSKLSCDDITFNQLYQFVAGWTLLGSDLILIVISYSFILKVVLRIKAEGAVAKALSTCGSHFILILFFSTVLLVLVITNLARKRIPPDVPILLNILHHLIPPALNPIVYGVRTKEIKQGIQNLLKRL
How it was run: as §1

[18] = target: T16, OR56A5 (Homo sapiens) (UniProt P0C7T3)
T16 sequence (whole entry): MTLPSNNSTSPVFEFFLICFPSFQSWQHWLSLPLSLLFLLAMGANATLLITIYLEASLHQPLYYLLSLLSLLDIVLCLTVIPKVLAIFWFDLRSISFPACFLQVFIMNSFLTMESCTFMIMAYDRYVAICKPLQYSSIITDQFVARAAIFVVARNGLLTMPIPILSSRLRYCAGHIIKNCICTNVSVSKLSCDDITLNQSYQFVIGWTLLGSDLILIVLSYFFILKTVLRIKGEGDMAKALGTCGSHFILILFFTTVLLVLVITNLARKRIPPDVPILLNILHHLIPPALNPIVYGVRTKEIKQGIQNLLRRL
How it was run: as §1

[19] = target: T17, OR56B1 (Homo sapiens) (UniProt Q8NGI3)
T17 sequence (whole entry): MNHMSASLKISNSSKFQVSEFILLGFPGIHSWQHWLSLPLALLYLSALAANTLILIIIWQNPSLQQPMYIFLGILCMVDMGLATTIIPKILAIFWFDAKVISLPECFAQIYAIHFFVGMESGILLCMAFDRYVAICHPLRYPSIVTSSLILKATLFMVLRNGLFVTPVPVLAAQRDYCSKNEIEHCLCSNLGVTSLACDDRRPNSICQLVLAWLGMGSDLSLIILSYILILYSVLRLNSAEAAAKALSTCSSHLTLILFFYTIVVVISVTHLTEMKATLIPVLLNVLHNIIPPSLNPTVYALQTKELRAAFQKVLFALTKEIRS
How it was run: as §1

Measured: odorant receptor agonist call

CC(=O)c1c(C)c([N+](=O)[O-])c(C(C)(C)C)c([N+](=O)[O-])c1C
inactive: [1] | [2] | [3] | [4] | [5] | [6] | [7] | [8] | [9] | [10] | [11] | [12] | [13] | [14] | [15] | [16] | [17] | [18] | [19]

CCCCCC(S)C(C)CO (configuration not stated)
inactive: [1] | [2] | [3] | [4] | [5] | [6] | [7] | [8] | [9] | [10] | [11] | [12] | [13] | [15] | [16] | [17] | [18] | [19]
